Experimental data from ChEMBL document CHEMBL1671641, “1,5-benzodiazepines, a novel class of hepatitis C virus polymerase nonnucleoside inhibitors” (Antimicrob Agents Chemother, 2008).

Legend:
[1] = tested on: Hepatitis C virus; assay: Non competitive inhibition of Hepatitis C virus 1b J4 recombinant NS5B Cdelta 21 RNA dependent RNA polymerase overexpressed in Escherichia coli BL21 (DE3) in presence of radiolabeled 200 uM GTP
[2] = Cytotoxicity against CMV-Luc transfected human HuH7 cells after 5 days; type: cell-based, Huh-7; details: huh-7, 120 h, 120 h
[3] = tested on: Hepatitis C virus; assay: Inhibition of Hepatitis C virus 1b J4 recombinant NS5B Cdelta 21 RNA dependent RNA polymerase overexpressed in Escherichia coli BL21 (DE3) by RdRp primer-dependent transcription assay; parameters: species or system Hepatitis C virus subtype 1b
[4] = tested on: Hepatitis C virus; assay: Antiviral activity against Hepatitis C virus 1b infected in human HuH7 cells assessed as inhibition of viral replication after 3 days by luciferase reporter assay; type: functional, organism-based, Hepacivirus hominis, genotype 1b, Huh-7; details: huh-7
Outline: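 HCV 1b subgenomic luciferase reporter replicon (clone ET) cells, 2,500 per well, were exposed to a nine-point 1/4 dilution series for 3 days. Replication was read as luciferase activity. Values are means ± SD from 2 to 23 independent experiments run in quadruplicate.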

[5] = tested on: Hepatitis C virus; assay: Inhibition of Hepatitis C virus 1b J4 recombinant NS5B Cdelta 21 RNA dependent RNA polymerase overexpressed in Escherichia coli BL21 (DE3) assessed as [alpha-33P]UTP incorporation by RdRp primer-independent transcription assay; parameters: species or system Hepatitis C virus subtype 1b
Outline: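 De novo (primer-independent) RdRp assay: 190 nM NS5BΔ21 (1b J4) with 86 nM HCV 3′ UTR template RNA, 0.5 mM each ATP/GTP/CTP, 10 μM UTP plus [α-³³P]UTP, in 20 mM Tris-HCl pH 7.5, 1 mM DTT, 5 mM MgCl₂, 20 mM NaCl. Incubated 2 h at room temperature, stopped with EDTA/tRNA, TCA-precipitated on filters, and scintillation-counted. Quadruplicate.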

[6] = tested on: Hepatitis C virus; assay: Non competitive inhibition of Hepatitis C virus 1b J4 recombinant NS5B Cdelta 21 RNA dependent RNA polymerase overexpressed in Escherichia coli BL21 (DE3) in presence of radiolabeled 20 nM GTP; parameters: species or system Hepatitis C virus subtype 1b
Outline: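 Primer-dependent RdRp assay using purified C-terminally truncated NS5BΔ21 (genotype 1b J4) expressed in E. coli BL21(DE3). Enzyme was incubated with a poly(rC)/oligo(rG13) template, radiolabeled GTP at 20 nM, and a range of inhibitor concentrations. IC50 was derived by nonlinear regression of the dose-response curves. The run was done once in quadruplicate, reported as means ± SEM.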

[7] = tested on: MT4; assay: Cytotoxicity against LTR-Luc transfected human MT4 cells […] after 3 days by ATPLite assay; type: cell-based; details: mt4, 72 h, 72 h

CC(=O)N1c2ccccc2NC2=C(C(=O)CC(C)(C)C2)C1c1ccc(OCc2ccccc2)c(Cl)c1 (single isomer, unassigned; 4a)
IC50 [1]: 1.3 µM | CC50 [2]: > 32 µM | IC50 [3]: 1 µM | EC50 [4]: 1.9 µM | IC50 [5]: 0.9 µM | IC50 [6]: 1 µM | CC50 [7]: 16.4 µM
